Assay results published in ChEMBL document CHEMBL4229550, “An antimycobacterial pleuromutilin analogue effective against dormant bacilli” (Bioorg Med Chem, 2018).
Converted amounts (≈) assume the structure as drawn.

Legend:
[1] = tested on: Mycobacterium tuberculosis; assay: Antibacterial activity against replicating Mycobacterium tuberculosis H37Rv incubated for 15 days under aerobic condition by MABA; type: functional; settings: 360 h, read-out: MIC100
In short: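 Mtb H37Rv grown in 7H9/OADC at 37 °C with shaking to OD600 0.5. The 0.5-OD culture is exposed aerobically to serial dilutions for 15 days at 37 °C. Resazurin (0.02% stock) is then added for 4 h at 37 °C with shaking.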

Vero = assay: Cytotoxicity against African green monkey Vero cells assessed as reduction in cell viability after 72 hrs by MTT assay; type: cell-based; settings: Chlorocebus sabaeus
In short: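 Vero cells were grown in complete EMEM with 10% FBS and exposed for 72 h to 0.78–200 µg/mL. The medium was then swapped for phenol-red-free EMEM and MTT was added. Formazan absorbance was read at 570 nm to give IC50.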

[2] = Selectivity index, ratio of IC50 for African green monkey Vero cells to MIC100 for replicating Mycobacterium tuberculosis H37Rv by MABA; type: toxicity; settings: read-out: Selectivity Index
In short: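 Vero cells are cultured in EMEM with 10% FBS and exposed for 72 h to 0.78–200 µg/mL. Medium is switched to phenol-red-free EMEM, MTT is added, and formazan is read at 570 nm to give IC50. The selectivity index is Vero IC50 divided by the MABA MIC.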

CC[C@@H](CO)NCCN[C@@H](CC)CO [ETHAMBUTOL] gave an MIC [1] of 0.78 µg/mL (≈ 3.82 µM), an IC50 (Vero) greater than 200 µg/mL and a selectivity ratio [2] greater than 256.
